This note sets out measurements from PubChem BioAssay AID652163 (Broad Institute, 2013).

What is called inhibition is the drop in the measured response relative to a control, in per cent.

Structures are written as SMILES. Values joined by “and” are separate entries in the source; they are usually repeats but may differ in a detail not shown here. Equal entries are not always repeated. The campaign covered roughly 360,000 compounds. About 500 (0.14%) were called active.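 The calls were made as follows: active = mean inhibition of at least 70% across replicates, with every replicate also reaching that level; inconclusive = mean inhibition reaches 70% but some replicates fall short; inactive = mean inhibition below 70%.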 The list comes from a sample in which actives are over-represented; it also holds similar structures and randomly drawn compounds.

Protein S100-A4 (Homo sapiens), sequence (P26447 whole entry, looked up): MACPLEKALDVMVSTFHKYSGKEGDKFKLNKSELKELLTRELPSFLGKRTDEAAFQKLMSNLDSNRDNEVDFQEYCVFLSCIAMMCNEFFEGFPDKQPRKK

The experiment deals with Protein S100-A4 (Homo sapiens) (UniProt P26447). Description: inhibitors of S100A4-myosin IIA peptide binding, primary screen, biochemical, fluorescence polarization, TAMRA-MyoIIA peptide (AID 652163). As to conditions: at 10.7 µM, hits give high values. A digest of the protocol:
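Compound dosing: one dose per compound; test system: human S100A4 monomer with TAMRA-labelled myosin IIA peptide; probe or stimulus: TAMRA-labelled myosin IIA heavy-chain peptide probe, 5 nM; medium: HEPES buffer with Ca2+, pH 7.2; schedule: 5 min incubation before reading; benchmarks: neutral control DMSO, positive control TFP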
As for `CN(C)C(=O)c1ccc(-c2ccc([C@@H]3[C@H](C#N)N(C(=O)C4CC4)[C@H]3CO)cc2)cc1`, the inhibition was -6.47% (inactive).

As to `CCCNC(=O)N1[C@@H]2CN(C)c3ccccc3[C@@H]2[C@@H]1CO`, the inhibition is 7.1% (inactive).

As for `CN(C)C(=O)c1cccc(-c2ccc(C3[C@H]4CNC[C@@H]3N4C(=O)Nc3ccccc3F)cc2)c1` (stereo partly drawn), the inhibition is -26.3% (inactive) and -7.38% (inactive).

Take `CN(C)C(=O)[C@@H]1[C@@H](CO)[C@@H]2Cn3c(ccc(C4=CCCC4)c3=O)[C@H]1N2Cc1ccccn1`: the inhibition is 6.14% (inactive).

As for `CO[C@H]1CN(C)C(=O)c2ccc(NS(C)(=O)=O)cc2OC[C@H](C)N(C(=O)C2CCC2)C[C@H]1C`, the inhibition is 3.67% (inactive).

Turning to `CC(C)NC(=O)N(C)C[C@@H]1Oc2ccc(NC(=O)C3CCCCC3)cc2CC(=O)N([C@H](C)CO)C[C@@H]1C`, the inhibition is 1.64% (inactive).

Turning to `O=C(C[C@H]1CC[C@H]2[C@@H](COC[C@@H](O)CN2C(=O)Nc2ccc(C(F)(F)F)cc2)O1)NC1Cc2ccccc2C1`, the inhibition was 9.1% (inactive).

`COc1ccc(S(=O)(=O)Nc2ccc3c(c2)C(=O)N([C@@H](C)CO)C[C@H](C)[C@H](CN(C)Cc2ccc4c(c2)OCO4)OCCCC[C@H](C)O3)cc1`: the inhibition is -9.48% (inactive).

Turning to `C[C@@H]1CN([C@@H](C)CO)S(=O)(=O)c2ccc(C#CCC3CCCC3)cc2O[C@H]1CN(C)Cc1ccc(C(=O)O)cc1`, the inhibition is -3.27% (inactive).

As to `CO[C@H]1CN(C)C(=O)c2ccc(NC(C)=O)cc2OC[C@H](C)N(C(=O)c2ccccc2)C[C@H]1C`, the inhibition is -4.17% (inactive).

Turning to `C[C@@H]1CN([C@H](C)CO)C(=O)c2cc(-c3ccncc3)cnc2O[C@@H]1CN(C)C(=O)Cc1cccnc1`, the inhibition is 11.8% (inactive).

With `CN1c2ccc(-c3ccccc3)cc2[C@@H]2[C@@H](CCN2C(=O)c2ccccc2)[C@H]1CO`, the inhibition is 80% (active).

As to `Cc1noc(C)c1NC(=O)Nc1ccc2c(c1)C(=O)N([C@H](C)CO)C[C@@H](C)[C@@H](CN(C)S(=O)(=O)c1ccc(Cl)cc1)OCCCC[C@H](C)O2`, the inhibition was 108% (active).

In the case of `C[C@@H]1CN([C@@H](C)CO)C(=O)c2c(c3ccccc3n2C)-c2ccccc2CO[C@@H]1CN(C)Cc1ccc2c(c1)OCCN2C`, the inhibition is 1.33% (inactive).

For `COCCNC(=O)[C@H]1[C@H](CO)[C@H]2Cn3c(ccc(-c4ccccc4F)c3=O)[C@H]2N1C(=O)C1CCC1`, the inhibition was -0.238% (inactive).

Consider `CC(C)C#Cc1ccc2c(c1)O[C@@H](CN(C)C(=O)Nc1ccccc1)[C@H](C)CN([C@H](C)CO)S2(=O)=O`, for which the inhibition is 15.5% (inactive).

In the case of `CC(C)NC(=O)N(C)C[C@@H]1Oc2cc(C#C[C@H](C)O)ccc2S(=O)(=O)N([C@@H](C)CO)C[C@H]1C`, the inhibition is -1.62% (inactive).

For `C[C@@H]1CN([C@H](C)CO)C(=O)c2cc(NS(=O)(=O)c3cccs3)ccc2O[C@@H](C)CCCCO[C@H]1CN(C)Cc1ccc(C(F)(F)F)cc1`, the inhibition is 15.3% (inactive).

Consider `CO[C@@H]1CN(C)C(=O)c2cc(NC(=O)C3CCC3)ccc2OC[C@H](C)N(C(=O)CN(C)C)C[C@@H]1C`, for which the inhibition is 1.09% (inactive).

Consider `CCOc1ccc(N(CC(=O)NCCOc2ccccc2OC)S(=O)(=O)c2ccccc2)cc1`, for which the inhibition was 116% (active).

In the case of `CO[C@H]1CN(C)C(=O)c2cc(NS(=O)(=O)c3ccccc3)ccc2OC[C@H](C)NC[C@@H]1C`, the inhibition is -2.03% (inactive).

In the case of `Cc1noc(C)c1S(=O)(=O)Nc1ccc2c(c1)C(=O)N([C@H](C)CO)C[C@H](C)[C@@H](CN(C)C(=O)CCC(F)(F)F)OCCCC[C@H](C)O2`, the inhibition was -11.4% (inactive).

Regarding `COc1ccc(CN(C)C[C@H]2Oc3ccc(NC(=O)Cn4cnnn4)cc3CC(=O)N([C@@H](C)CO)C[C@@H]2C)cc1`, the inhibition was 6.98% (inactive).

`CCCNC(=O)N1C[C@H](C)[C@@H](OC)CN(C)C(=O)c2ccc(NS(=O)(=O)CC(F)(F)F)cc2OC[C@@H]1C`: the inhibition is -4.41% (inactive).

On to `C[C@H]1CN([C@@H](C)CO)C(=O)c2cc(-c3cccc(F)c3)cnc2O[C@@H]1CN(C)C(=O)c1ccccn1`, for which the inhibition is 1.67% (inactive).

With `COc1ccc(NC(=O)N[C@H]2CC[C@@H](CCNS(=O)(=O)c3cccc(Cl)c3)O[C@H]2CO)cc1`, the inhibition was 18.1% (inactive).

Take `CO[C@H]1CC[C@H]2CCN(C)C(=O)C[C@@H](c3ccccc3)CN(C)C(=O)c3cccc(C#N)c3OC[C@@H]1O2`: the inhibition was 0.912% (inactive).

Regarding `CC(C)NC(=O)N(C)C[C@H]1Oc2ncc(-c3ccc(C(=O)N(C)C)cc3)cc2C(=O)N([C@H](C)CO)C[C@H]1C`, the inhibition was -3.24% (inactive).

On to `C[C@@H]1CN([C@H](C)CO)C(=O)c2cc(NC(=O)Nc3ccc(F)cc3)ccc2O[C@@H](C)CCCCO[C@H]1CN(C)Cc1ccc(Cl)c(Cl)c1`, for which the inhibition was 4.63% (inactive).

On to `COc1cccc(S(=O)(=O)N[C@@H]2C=C[C@H](CC(=O)NC3CCC3)O[C@@H]2CO)c1`, for which the inhibition was 11.1% (inactive).

Take `N#C[C@H]1[C@@H](c2ccccc2C2=CCCC2)[C@H](CO)N1C(=O)c1cccc(F)c1`: the inhibition was 7.35% (inactive).

In the case of `CN(C)C(=O)c1ccc(-c2ccc([C@@H]3[C@@H](CO)N4CCCCN(CC5CC5)C[C@H]34)cc2)cc1`, the inhibition is 11.7% (inactive).

Consider `Cn1cnc(S(=O)(=O)N2C[C@H](O)COC[C@@H]3O[C@H](CC(=O)NC4CCCC4)CC[C@H]32)c1`, for which the inhibition was 126% (active).

On to `Cc1noc(C)c1NC(=O)Nc1ccc2c(c1)C(=O)N([C@H](C)CO)C[C@H](C)[C@@H](CN(C)S(C)(=O)=O)OCCCC[C@H](C)O2`, for which the inhibition was 7.29% (inactive).

As for `O=C(NCC1CC1)[C@H]1[C@H](CO)[C@H]2Cn3c(ccc(/C=C/c4ccccc4)c3=O)[C@@H]1N2C(=O)C1CCC1`, the inhibition is 5.09% (inactive).

In the case of `Cc1cccc(S(=O)(=O)N2C[C@@H]3[C@H](c4ccccc42)[C@H](CO)N3CC2CCOCC2)c1`, the inhibition is 86.4% (active).

On to `O=C(Nc1ccccc1F)N[C@H]1CC[C@@H](CCNS(=O)(=O)c2ccc(F)cc2)O[C@@H]1CO`, for which the inhibition was -5.07% (inactive).

Consider `COc1ccc2c3c([nH]c2c1)[C@@H](CO)N(C(=O)c1cccc(F)c1)CC31CN(C(C)=O)C1`, for which the inhibition is -5.37% (inactive).

On to `C[C@H]1CN([C@@H](C)CO)C(=O)c2cccc(NC(=O)Nc3ccccc3)c2O[C@H]1CN(C)Cc1ccc(Oc2ccccc2)cc1`, for which the inhibition was -8.88% (inactive).

For `COC(=O)C(CC#Cc1ccc2c(c1)[C@]1(C(=O)N2)[C@H](c2ccccc2OCCO)N2[C@H](c3ccccc3)[C@H](c3ccccc3)OC(=O)[C@H]2[C@@H]1C(N)=O)C(=O)OC`, the inhibition is -5.68% (inactive).

As to `CCCC(O)C#Cc1cnc2c(c1)C(=O)N([C@H](C)CO)C[C@H](C)[C@H](CN(C)S(=O)(=O)c1ccc(C#N)cc1)O2` (stereo partly drawn), the inhibition is -4.33% (inactive).

In the case of `Cc1ccccc1-c1ccc2c(c1)O[C@@H](CN(C)C(=O)Nc1ccc(F)cc1)[C@H](C)CN([C@@H](C)CO)S2(=O)=O`, the inhibition was -6.84% (inactive).

Regarding `COc1cccc(C#Cc2cnc3c(c2)C(=O)N([C@@H](C)CO)C[C@H](C)[C@H](CN(C)CC2CC2)O3)c1`, the inhibition was -46.8% (inactive).

For `O=C(Cc1ccccc1)N1C[C@H]2[C@@H](c3ccccc31)[C@H](CO)N2C(=O)c1ccc(F)cc1`, the inhibition is 7.78% (inactive).

In the case of `CO[C@H]1CN(C)C(=O)c2ccc(NC(=O)c3nc4ccccc4s3)cc2OC[C@H](C)N(Cc2cccnc2)C[C@@H]1C`, the inhibition was -1.61% (inactive).

In the case of `CCS(=O)(=O)N1[C@H](CO)[C@@H](c2ccccc2)C12CN(C(=O)C1CCC1)C2`, the inhibition is -10% (inactive).

In the case of `CC(C)CC#Cc1ccc([C@@H]2[C@@H](CO)N3C(=O)CN(C(=O)Nc4ccc(F)cc4)C[C@H]23)cc1`, the inhibition is -1.01% (inactive).

For `C[C@@H]1CN([C@H](C)CO)C(=O)c2cccc(NC(=O)C3CCCCC3)c2O[C@@H]1CN(C)C(=O)NC1CCCCC1`, the inhibition was 1.54% (inactive).

Consider `CN(C)CC(=O)N[C@H]1CC[C@@H](CCNC(=O)C2CCCC2)O[C@@H]1CO`, for which the inhibition is 4.07% (inactive).

For the compound `C[C@H]1CN([C@@H](C)CO)C(=O)c2cccc(NC(=O)c3ccncc3)c2O[C@H]1CN(C)C`, the inhibition is 13.8% (inactive).

As for `O=C(C[C@H]1CC[C@@H]2[C@H](COC[C@H](O)CN2CCC(F)(F)F)O1)NCC1CC1`, the inhibition is -3.95% (inactive).

Regarding `O=C(C[C@@H]1CC[C@@H]2[C@H](COC[C@@H](O)CN2S(=O)(=O)c2ccccc2)O1)NCC1CCCCC1`, the inhibition was -4.89% (inactive).

As for `Cn1cnc(S(=O)(=O)N2C[C@@H](O)COC[C@@H]3O[C@H](CC(=O)NC4CCC4)CC[C@H]32)c1`, the inhibition was 0.326% (inactive).

Turning to `COCC(=O)N1[C@H](CO)[C@H](c2ccccc2)C12CN(C(=O)NC1CCCCC1)C2`, the inhibition was 14.7% (inactive).

Consider `CCCNC(=O)N1C[C@H](O)COC[C@H]2O[C@@H](CC(=O)NCc3ccncn3)CC[C@@H]21`, for which the inhibition is 1.59% (inactive).

As for `CN1C(=O)c2cc(NC(=O)C3CCC3)ccc2OC[C@@H]2O[C@@H](CC(=O)NCc3ccccc3F)CC[C@@H]21`, the inhibition was 88.8% (active).

`O=C(C[C@@H]1C[C@H]2c3cc(NS(=O)(=O)c4ccc(F)cc4)ccc3O[C@H]2[C@@H](CO)O1)NCc1ccccc1F`: the inhibition is -3.71% (inactive).

Turning to `CCCC#Cc1ccc([C@@H]2[C@@H](CO)N3C(=O)CN(C(=O)Nc4ccc(F)cc4)C[C@@H]23)cc1`, the inhibition is 5.06% (inactive).

Regarding `COC(=O)c1c(NC(=O)C2CC(C)=C(C)CC2C(=O)O)sc2c1CCCCC2` (stereo not drawn), the inhibition was -3.38% (inactive).

`CN1C(=O)c2cc(NC(=O)C3CCCC3)ccc2OC[C@H]2O[C@H](CC(=O)NCc3ccccc3F)CC[C@H]21`: the inhibition was -2.52% (inactive).

In the case of `COCC#Cc1cnc2c(c1)C(=O)N([C@@H](C)CO)C[C@@H](C)[C@H](CN(C)C(=O)Nc1ccccc1OC)O2`, the inhibition was 5.05% (inactive).

In the case of `C[C@H]1CN([C@@H](C)CO)C(=O)CCCn2cc(nn2)CO[C@H]1CN(C)S(=O)(=O)c1ccc2ccccc2c1`, the inhibition was 1.04% (inactive).

`C[C@@H](NC(=O)C[C@H]1C[C@@H]2c3cc(NC(=O)C4CCC4)ccc3O[C@@H]2[C@@H](CO)O1)c1ccccc1`: the inhibition was 8.72% (inactive).
